# Source: ChEMBL document CHEMBL4257587 (J Med Chem, 2018)
# Columns and labels:
# [1] = test system: Mycobacterium tuberculosis; experiment: Antibacterial activity against Mycobacterium tuberculosis H37Rv infected in C57BL/6 mouse assessed as reduction in colony forming units administered orally once daily for 8 days starting following day after infection and measured at 24 hrs post last dose relative to untreated control; assay type: functional
# Procedure, shortened: (§1)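 Female C57BL/6 mice, 8−10 weeks old, infected intratracheally with 100 000 CFU of H37Rv. Oral dosing once daily for 8 days began 1 day post-infection. Lungs were harvested 24 h after the last dose, homogenised and plated on 7H11 with 10% OADC and 0.4% charcoal for 18 days at 37 °C. Log10 CFU was fitted to a sigmoidal dose-response curve, and ED99 was defined as a 2-log CFU drop versus untreated.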
# [2] = Oral bioavailability in C57BL/6 mouse at 44 mg/kg via gavage by LC-MS/MS analysis; assay type: ADME, organism-based; conditions: in vivo
# [3] = test system: HepG2; experiment: cells; assay type: ADME, cell-based; conditions: Homo sapiens, HepG2, 48 h
# [4] = Volume of distribution at steady state in C57BL/6 mouse at […], iv by LC-MS/MS analysis; assay type: ADME, organism-based; conditions: in vivo, read-out: Vdss
# [5] = Intrinsic clearance in human liver microsomes at 0.5 uM preincubated with NADPH and measured up to 30 mins by LC-MS/MS analysis; assay type: ADME, microsome
# [6] = AUC in C57BL/6 mouse at 44 mg/kg, po via gavage by LC-MS/MS analysis; assay type: ADME, organism-based; conditions: in vivo
# [7] = Half life in C57BL/6 mouse at […], iv by LC-MS/MS analysis; assay type: ADME, organism-based; conditions: in vivo
# [8] = test system: Mus musculus; experiment: Toxicity in Mycobacterium tuberculosis H37Rv infected C57BL/6 mouse assessed as drug tolerability at >50 mg/kg, po administered once daily for 8 days starting following day after infection and measured at 24 hrs post last dose; assay type: organism-based; conditions: in vivo
# [9] = Cmax in C57BL/6 mouse at 44 mg/kg, po via gavage by LC-MS/MS analysis; assay type: ADME, organism-based; parameters: dose 44 mg/kg, route oral; conditions: in vivo
# [10] = Intrinsic clearance in mouse liver microsomes at 0.5 uM preincubated with NADPH and measured up to 30 mins by LC-MS/MS analysis; assay type: ADME, microsome
# [11] = Clearance in C57BL/6 mouse at […], iv by LC-MS/MS analysis; assay type: ADME, organism-based; conditions: in vivo
# [12] = test system: Mycobacterium tuberculosis; experiment: Antimycobacterial activity against Mycobacterium tuberculosis H37Rv ATCC 25618 after 6 days by resazurin-based assay; assay type: functional; conditions: H37Rv ATCC 25618, 144 h
# [13] = test system: Mycobacterium tuberculosis; experiment: Antibacterial activity against Mycobacterium tuberculosis H37Rv infected in C57BL/6 mouse assessed as efficacious dose casing 2 log reduction in colony forming units administered orally once daily for 8 days starting following day after infection and measured at 24 hrs post last dose; assay type: functional; conditions: po; procedure, shortened: as §1
# [14] = test system: Mycobacterium tuberculosis; experiment: Antimycobacterial activity against Mycobacterium tuberculosis H37Rv ATCC 25618 assessed as reduction in cell viability after 7 days by bacTiter-Glo assay; assay type: functional; conditions: H37Rv ATCC 25618, 168 h
# [15] = Cmax in C57BL/6 mouse at 49.2 mg/kg, po via gavage by LC-MS/MS analysis; assay type: ADME, organism-based; parameters: dose 49.2 mg/kg, route oral; conditions: in vivo
# [16] = test system: Mus musculus; experiment: Oral bioavailability in C57BL/6 mouse at 49.2 mg/kg via gavage by LC-MS/MS analysis; assay type: ADME, organism-based; conditions: in vivo
# [17] = Half life in C57BL/6 mouse at 4 mg/kg, iv by LC-MS/MS analysis; assay type: ADME, organism-based; conditions: in vivo
# Procedure, shortened: (§2)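 Female C57BL/6 mice (18−20 g), single intravenous dose in 5% DMSO/20% Encapsin. Tail-vein whole blood (25 μL) was taken from each mouse (n = 5) at 5, 15 and 30 min and 1, 2, 4 and 8 h postdose, and compound concentration was measured in peripheral whole blood.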
# [18] = physchem; conditions: buffer, pH 7.4
# [19] = test system: Mycobacterium tuberculosis; experiment: Antimycobacterial activity against Mycobacterium tuberculosis clinical isolates after 6 days by resazurin-based assay; assay type: functional; conditions: 144 h
# [20] = Cytotoxicity against human HepG2 cells after 48 hrs by cellTiter-Glo assay; assay type: cell-based; conditions: read-out: TC50
# [21] = Volume of distribution at steady state in C57BL/6 mouse at 4 mg/kg, iv by LC-MS/MS analysis; assay type: ADME, organism-based; conditions: in vivo, read-out: Vdss; procedure, shortened: as §2
# [22] = test system: Mus musculus; experiment: AUC in C57BL/6 mouse at 49.2 mg/kg, po via gavage by LC-MS/MS analysis; assay type: ADME, organism-based; conditions: in vivo
# [23] = Cardiotoxicity in New Zealand white perfused rabbit heart left ventricular wedge assessed as prolongation of QRS interval time at 30 uM by electrophysiology assay relative to control; assay type: toxicity, tissue-based, Oryctolagus cuniculus, Heart left ventricle
# [24] = Cardiotoxicity in New Zealand white perfused rabbit heart left ventricular wedge assessed as drug concentration causing prolongation of Tp-e interval time by electrophysiology assay; assay type: toxicity, tissue-based, Oryctolagus cuniculus, Heart left ventricle
# [25] = Cardiotoxicity in New Zealand white perfused rabbit heart left ventricular wedge assessed as prolongation of Tp-e interval time at 10 uM by electrophysiology assay relative to control; assay type: toxicity, tissue-based, Oryctolagus cuniculus, Heart left ventricle
# [26] = test system: HepG2; experiment: Cytotoxicity against human HepG2 cells assessed as effect on mitochondrial membrane potential after 48 hrs by TMRM-staining based cell health assay; assay type: ADME; conditions: HepG2, 48 h
# [27] = Cardiotoxicity in New Zealand white perfused rabbit heart left ventricular wedge assessed as prolongation of QT interval at 10 uM by electrophysiology assay; assay type: toxicity, tissue-based, Oryctolagus cuniculus, Heart left ventricle
smiles,measurement,setting,value
FC(F)(F)Oc1ccc(Oc2ccc(N3CCC4(CC3)OCCc3sccc34)cc2)cc1,Activity,[1],4.2 log10CFU
same,bioavailability,[2],42.6%
same,IC50,[3],11 µM
same,Vd,[4],10.4 L/kg
same,CLH,[5],0.6 mL/min/g
same,AUC,[6],8740 ng·h/mL
same,half-life,[7],192 min
same,Activity,[8],Non-Toxic
same,Cmax,[9],1270 ng/mL
same,CLH,[10],1.2 mL/min/g
same,clearance,[11],36.3 mL/min/kg
same,MIC90,[12],0.06 µM
same,ED99,[13],11.6 mg/kg
c1cc2c(s1)CCOC21CCN(Cc2ccc3c(c2)OCCO3)CC1,MIC80,[14],0.25 µM
same,Cmax,[15],470 ng/mL
same,F,[16],14.6%
same,half-life,[17],42 min
same,solubility kinetic at 1 h,[18],266 µM
same,MIC90,[19],0.6 µM
same,CLH,[5],25 mL/min/g
same,CC50 at 48 h,[20],36 µM
same,Vd,[21],7.4 L/kg
same,CLH,[10],> 30 mL/min/g
same,MIC90,[12],0.3 µM
same,AUC,[22],1.78 µg·h/mL
CC(C)(C)c1ccc(CN2CCC3(CCCCO3)CC2)cc1,IC50,[3],129 µM
same,Activity,[23],25.4%
same,CLH,[5],3.2 mL/min/g
same,Activity,[24],10 µM
same,Activity,[25],44.4%
same,CLH,[10],18.1 mL/min/g
same,MIC90,[12],0.21 µM
same,IC50,[26],135 µM
same,Activity,[27],12.2%
